Measured values from different studies.
Lines come from different studies, so protocols differ.
Effect on: cell growth or viability

COc1cc2c3c(n(CCCN4CCOCC4)c(=O)c2cc1OC)-c1nc2c(cc1C3=O)OCO2
IC50 (RD-ES; MTS; 72 h): 0.608 µM

Cc1nc(Nc2ccc3c(c2)/C(=C/c2ccccc2)C(=O)N3Cc2ccccc2)c2ccccc2n1
IC50 (B16; MTT): 15.1 µM

Nc1ccc(/C=C/C(=O)N2CCc3c(oc4c(-c5ccc(F)cc5)cc(-c5ccc(C(=O)N6CCC(F)(F)CC6)nn5)cc34)C2)cn1
IC50 (BXPC-3; CCK-8; 72 h): > 20 µM

CCNCCCn1c2c(c3cc(OC)c(OC)cc3c1=O)C(=O)c1cc3c(nc1-2)OCO3
IC50 (RD-ES; MTS; 72 h): 0.02 µM

C=CC(=O)NC1CCN(c2ncc3ncnc(Nc4ccc(Oc5ccc6c(c5)ncn6C)c(C)c4)c3n2)CC1
EC50 (NCI-H2172): 6.65 µM

C=CC(=O)c1cccnc1Nc1cc(C(F)(F)F)ccc1OCc1ccccc1
GI50 (BXPC-3; SRB; 48 h): 11.6 µM

COc1cc2ncnc(N(C)c3ccc4c(c3)/C(=C/c3cccc(Cl)c3)C(=O)N4C)c2cc1OC
IC50 (B16; MTT): 2.51 µM

C=CC(=O)c1cccnc1Nc1cc(C(F)(F)F)ccc1OC
GI50 (BXPC-3; SRB; 48 h): 6.19 µM

Cc1nc(Nc2ccc3c(c2)C(C)(C)C(=O)N3C)c2ccccc2n1
IC50 (B16; MTT): 14 µM

COc1cc2c3c(n(CCCNC(C)C)c(=O)c2cc1OC)-c1nc2c(cc1C3=O)OCO2
IC50 (RD-ES; MTS; 72 h): 0.031 µM

Nc1ccc(/C=C/C(=O)N2CCc3c(oc4c(-c5ccc(F)cc5)cc(-c5ccc(C(=O)N6C[C@@H]7[C@H](C6)C7(F)F)nn5)cc34)C2)cn1
IC50 (BXPC-3; CCK-8; 72 h): > 20 µM

Cc1nc(Nc2ccc3c(c2)/C(=C/c2ccccc2Cl)C(=O)N3)c2ccccc2n1
IC50 (B16; MTT): 3.34 µM
